Source: ChEMBL document CHEMBL3769370, “Synthesis and SAR of 4-methyl-5-pentylbenzene-1,3-diol (MPBD), produced by Dictyostelium discoideum” (2016)
Active and inactive are the calls of the source. The rule behind the calls is not given here.

Assays:
Assay type in all cases: functional
Escherichia coli [1] = assay: Antibacterial activity against Escherichia coli at 100 mM after 16 to 24 hrs by disk diffusion assay; details: for zone of inhibition at 100000 µM: read-out: DIZ
Outline: (§1)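 Bacteria grown in Lysogeny broth (LB), spread on LB or lactose peptone (LP) agar, and plates dried 10 min. 6 mm filter-paper disks placed, five per plate, at least 3 cm apart. Each disk loaded with a 100 mM solution of compound. Incubation 16–24 h at 37 °C. Zone of clearance around each disk inspected and photographed.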

Bacillus subtilis [2] = assay: Antibacterial activity against Bacillus subtilis at 100 mM after 16 to 24 hrs by disk diffusion assay; details: for zone of inhibition at 100000 µM: read-out: DIZ; outline: as §1
Escherichia coli [3] = assay: Antibacterial activity against Escherichia coli at 50 mM after 16 to 24 hrs by disk diffusion assay; details: read-out: DIZ
Outline: (§2)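 Positive-control disks loaded with 50 mM ampicillin solution. Bacteria grown in LB and spread on LB or LP agar, with plates dried 10 min before disks were placed. Disks were 6 mm filter paper, five per plate spaced at least 3 cm apart. Plates held at 37 °C for 16–24 h, then the clearance zone was checked and photographed.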

Bacillus subtilis [4] = assay: Antibacterial activity against Bacillus subtilis at 50 mM after 16 to 24 hrs by disk diffusion assay; details: read-out: DIZ; outline: as §2

| Compound | zone of inhibition at 100000 µM (Escherichia coli [1]) [mm] | zone of inhibition at 100000 µM (Bacillus subtilis [2]) [mm] | further results |
| --- | --- | --- | --- |
| CCCCCc1cc(O)cc(O)c1CCC | 4 | 4 |  |
| CC1(C)S[C@@H]2[C@H](NC(=O)[C@H](N)c3ccccc3)C(=O)N2[C@H]1C(=O)O [AMPICILLIN] |  |  | zone of inhibition at 50000 µM (Escherichia coli [3]): 7 mm; zone of inhibition at 50000 µM (Bacillus subtilis [4]): 7 mm |
| CCCCCc1cc(O)cc(O)c1C | 5 | 1 |  |
| CCCCCc1cc(O)cc(O)c1CC | 4 | 1 |  |
| CCCCCc1cc(OC)cc(OC)c1C |  |  | Activity (Escherichia coli [1]): inactive; Activity (Bacillus subtilis [2]): inactive |
| CCCCCc1cc(O)ccc1C | 1 | 1 |  |
